Assay outcomes (PubChem)
This is a sample that favours compounds with a hit; in the whole collection about 2.3% have one here.
TRPC4 PAM – TRPC4 (mouse) allosteric potentiation | Q9QUQ5 | HEK293 TRPC4beta/mu-opioid, DAMGO EC20, Fluo-4 Ca2+ flux; active compounds read high | B-score at 10 µM | hit rate 0.42% among 310,000 | AID 2227;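 active means B-score of calcium response area above 5 SD of library B-scores, with initial fluorescence ratio within 5 SD of library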;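 further: B-score of integrated fluorescence ratio over time as area under calcium response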
TRPC6 activator – activators of mouse TRPC6 channel | Q61143 | HEK293-TRPC6 membrane potential dye fluorescence; active compounds read high | B-score at 10 µM | hit rate 0.13% among 310,000;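 active means B-score of the integrated fluorescence ratio above library mean plus 3 SD, and starting fluorescence ratio within library mean plus 5 SD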;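 further: higher score means more depolarization so channel activation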
Target sequence (Q61143 whole entry, looked up): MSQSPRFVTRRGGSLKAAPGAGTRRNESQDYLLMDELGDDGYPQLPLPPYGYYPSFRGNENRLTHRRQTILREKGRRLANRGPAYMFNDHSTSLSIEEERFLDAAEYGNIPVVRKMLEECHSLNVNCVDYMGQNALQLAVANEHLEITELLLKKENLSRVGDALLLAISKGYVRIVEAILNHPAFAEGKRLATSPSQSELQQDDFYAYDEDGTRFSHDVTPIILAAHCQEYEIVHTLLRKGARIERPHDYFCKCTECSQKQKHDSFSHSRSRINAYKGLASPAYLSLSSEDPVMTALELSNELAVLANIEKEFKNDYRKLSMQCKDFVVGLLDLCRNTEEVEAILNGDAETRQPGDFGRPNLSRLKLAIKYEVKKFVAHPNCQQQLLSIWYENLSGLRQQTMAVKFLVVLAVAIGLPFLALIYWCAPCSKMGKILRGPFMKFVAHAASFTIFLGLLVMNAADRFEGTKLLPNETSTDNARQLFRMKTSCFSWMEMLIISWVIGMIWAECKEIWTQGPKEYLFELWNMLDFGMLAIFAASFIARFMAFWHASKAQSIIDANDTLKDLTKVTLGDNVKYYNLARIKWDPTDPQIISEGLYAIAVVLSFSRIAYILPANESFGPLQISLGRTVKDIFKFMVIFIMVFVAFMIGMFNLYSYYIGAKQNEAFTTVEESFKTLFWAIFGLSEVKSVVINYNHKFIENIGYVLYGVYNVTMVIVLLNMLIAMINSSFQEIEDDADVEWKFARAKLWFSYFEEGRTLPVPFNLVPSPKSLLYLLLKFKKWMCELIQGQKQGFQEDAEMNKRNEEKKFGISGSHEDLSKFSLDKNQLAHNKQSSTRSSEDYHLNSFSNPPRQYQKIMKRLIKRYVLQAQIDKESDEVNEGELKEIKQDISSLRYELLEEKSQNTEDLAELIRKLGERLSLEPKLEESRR
TRPC4 block – blocks the mouse TRPC4 cation channel | HEK293 TRPC4beta/mu-opioid, DAMGO-evoked Fluo4 calcium flux; active compounds read low | Q9QUQ5 | B-score at 10 µM | hit rate 0.39% among 300,000;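 active means B-score over 3 SD under the library average, no early fluorescence shift, positive overall ratio signal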
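Test system – stable TRPC4beta/mu-opioid receptor HEK293 cells · Probe or stimulus – DAMGO, a submaximal dose followed by a maximal one · Dosing – one concentration per compound · Signal – Fluo4 calcium fluorescence by kinetic imaging, 5 s 1 Hz baseline · Evaluation – per-well B score of integrated baseline-normalized Fluo4 ratio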
TRPC4 agonist – activators of mouse TRPC4 channel; Q9QUQ5; HEK293 TRPC4beta/mu-opioid, Fluo4 calcium fluorescence; active compounds read high; B-score at 10 µM; hit rate 0.49% among 310,000; AID 2237;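 active means B-score above 5 SD of library B-scores, and initial fluorescence ratio not above library mean plus 5 SD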;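 further: positive B-score marks a calcium rise read as TRPC4 activation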
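Material: TRPC4beta and mu-opioid receptor HEK293 stable cells | Incubation: 45 min room-temperature Fluo4 loading, 110 s read | Detection: Kinetic Fluo4 calcium fluorescence | Measure: Integrated baseline-normalised fluorescence ratio, converted to per-well B score | Benchmarks: Low control buffer alone, high control maximal DAMGO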
TRPC6 inh – inhibitors of mouse TRPC6 channel; Q61143; hit rate 1.1% among 310,000; B-score at 10 µM; HEK293-TRPC6, membrane potential dye, ACh-evoked depolarization; active compounds read low;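 active means B-score under library mean minus 3 SD, initial fluorescence not abnormally high, positive integrated signal ratio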;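 further: B-score derived from integrated fluorescence ratio over the kinetic read; more negative B-score means stronger inhibition of depolarization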
TRPC4 sel inh 2 – second selectivity test of TRPC6 inhibitors: effect on mouse TRPC4. HEK293 TRPC4/MOR, membrane potential dye fluorescence; channel activated by saturating DAMGO dose. shares compounds with TRPC6 inh. AID 2776. inhibition, % at 10 µM. hit rate 42% among 920;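 active means compounds whose fluorescence signal differed from control wells by over 3 SD, either direction, in both duplicate plates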
TRPC4 spec – selectivity of TRPC6 inhibitors: effect on mouse TRPC4; shares compounds with TRPC6 inh; HEK293 TRPC4/mu-opioid, membrane potential fluorescence; activity change, negative = inhibition, % at 10 µM; hit rate 61% among 920; AID 2777;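 active means rise or fall in signal beyond 3 SD of buffer-only wells in both replicate plates, either sign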;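 further: integrated kinetic ratio of fluorescence range over baseline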
HEK293 MPD ctr 2-1 – second counter-screen for TRPC6 inhibitors: parental HEK293 cells. shares compounds with TRPC6 inh. signal change vs control, % at 10 µM. hit rate 31% among 920. parental HEK293 membrane potential dye fluorescence; maximal acetylcholine challenge after compound addition;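 active means membrane potential signal moving either way by over 3 SD of the maximum-effect control, in both duplicate plates, meaning non-specific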
HEK293 MPD ctr-1 – checks TRPC6 inhibitor effects in parental HEK293 cells; shares compounds with TRPC6 inh; parental HEK293 membrane potential dye fluorescence; membrane potential signal change, % at 10 µM; hit rate 60% among 920; AID 2780;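 active means membrane potential signal shifting up or down by more than 3 SD of buffer-only wells, on both duplicate plates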
HEK293 MPD ctr-2 – parental HEK293 nonspecific activity of TRPC6 modulators; hit rate 51% among 2,400; AID 488924; membrane potential dye fluorescence; membrane potential signal change, % at 10 µM; shares compounds with TRPC6 inh;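 active means membrane potential signal moves up or down beyond 5 SD from buffer-only wells, on both duplicate plates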
HEK293 MPD ctr 2-2 – parental HEK293 nonspecific activity of TRPC6 modulators, second screen; shares compounds with TRPC6 inh; membrane potential dye fluorescence; after compound, maximal acetylcholine stimulation; inhibition, % at 10 µM; hit rate 14% among 2,400;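 active means membrane potential signal drops by more than 5 SD from the mean control signal, in both duplicate plates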;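 further: plate controls were acetylcholine ECmax control wells for no effect and buffer only wells for full effect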
TRPC4 ctr mod – tests whether TRPC6 modulators also affect mouse TRPC4. shares compounds with TRPC6 inh. HEK293 TRPC4/mu-opioid, membrane potential fluorescence. percent change from control (negative = decrease, positive = increase), % at 10 µM. hit rate 69% among 2,400. AID 488927;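 active means membrane potential signal moved up or down beyond 5 SD of buffer control wells, in both duplicate plates, actives on both sides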;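 further: plate controls were assay buffer wells for no effect and DAMGO maximal-effect wells for full effect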
TRPC4/MOR inh 2 – second selectivity test of TRPC6 modulators against mouse TRPC4 | HEK293 TRPC4/mu-opioid, membrane potential dye fluorescence; stimulated with maximal-effect DAMGO | inhibition, % at 10 µM | hit rate 55% among 2,400 | shares compounds with TRPC6 inh;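 active means drop in membrane potential signal beyond 5 SD of the control wells in both duplicate plates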;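 further: TRPC4 counter screen for TRPC6 hits run under conditions tuned for TRPC6 not TRPC4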
TRPC6 inh conf – mouse TRPC6 inhibitor confirmation; shares compounds with TRPC6 inh; HEK293-TRPC6, membrane potential dye, ACh-evoked depolarization; hit rate 43% among 3,300; inhibition, % at 10 µM;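 active means fluorescence ratio falls more than 5 SD below the full-stimulation control mean, in both duplicate runs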;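 further: integrated fluorescence ratio of peak minus minimum over baseline after agonist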
TRPC6 act conf – mouse TRPC6 activator confirmation | shares compounds with TRPC6 inh | HEK293-TRPC6 membrane potential dye fluorescence, FDSS | activation, % at 10 µM | hit rate 11% among 2,800 | AID 488961;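 active means ratio signal rise beyond 5 SD above unstimulated control wells' mean, seen in both duplicate runs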;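 further: plate controls were buffer EC0 wells for no effect and acetylcholine ECmax response for full effect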
Numbers without * were called inactive; i = inactive; / = no result shown; + = active, no number.

SMILES	TRPC4 PAM	TRPC6 activator	TRPC4 block	TRPC4 agonist	TRPC6 inh	HEK293 MPD ctr-2	HEK293 MPD ctr 2-2	TRPC4 ctr mod	TRPC4/MOR inh 2	TRPC6 inh conf	TRPC6 act conf	others
CCN(CC)c1ccc(/C=N/Nc2nc3ccccc3[nH]2)cc1	i	i	i	i	-7.7*	/	/	/	/	i	i	TRPC4 sel inh 2=43%*;TRPC4 spec=-18%*;HEK293 MPD ctr 2-1=i;HEK293 MPD ctr-1=-235%*
N#Cc1c(NC(=S)NC(=O)c2ccccc2)sc2c1CCN(CCc1ccccc1)C2	i	i	i	i	i	/	/	/	/	/	/
Cn1c(=O)c2c(nc(CN3CCc4ccccc4C3)n2Cc2ccccc2)n(C)c1=O	46*	i	i	i	-5.7*	i	i	109%*	68%*	i	/
Cc1ccc2c(c1)c1c(n2CC(O)CN2CCC(C)CC2)CCCC1 (configuration not stated)	i	i	i	i	-5.8*	i	i	12%*	54%*	40%*	i
CC(C)(C)C(=O)Nc1sc(-c2ccccc2)cc1C(=O)O	i	i	i	i	i	/	/	/	/	/	/
Clc1ccc(C[n+]2cc(-c3ccccc3)n3c2CCCCC3)c(Cl)c1	i	i	-6*	53*	-6*	160%*	i	84%*	92%*	54%*	/
COc1ccc(S(=O)(=O)N(C)c2ccc(C(=O)Nc3cccnc3)cc2)cc1	i	i	i	i	i	/	/	/	/	/	/
CCOc1ccc2[nH]c(C)c(CN3CCOCC3)c(=O)c2c1	i	i	i	i	i	/	/	/	/	/	/
COc1ccccc1CNC(=O)C1CC2Cn3c(nc4ccccc43)C2N1C (configuration not stated)	i	13*	i	i	i	i	i	i	i	i	i
Cc1ccc(S(=O)(=O)/C(C#N)=C/c2c(N3CCOCC3)nc3c(C)cccn3c2=O)cc1	i	i	i	i	-5.9*	i	i	-10%*	i	i	i
C=CCSc1nc(N)c2c3c(sc2n1)CN(C)CC3	i	i	i	i	-6.5*	-76%*	i	-20%*	i	i	i
CC(C)CCNC(=S)Nc1ccc2nc3n(c(=O)c2c1)CCCCC3	i	i	i	i	-5.2*	i	i	i	i	i	i
CC(=O)c1cc2c(cc1NC(=O)c1cnc(C)cn1)OCO2	i	i	i	i	-11*	/	/	/	/	i	i	TRPC4 sel inh 2=74%*;TRPC4 spec=-28%*;HEK293 MPD ctr 2-1=i;HEK293 MPD ctr-1=-412%*
CSc1nc(SCC(=O)NCC2CCCO2)c2c3c(sc2n1)CN(C)CC3 (configuration not stated)	i	i	i	i	-5*	-134%*	i	-28%*	i	i	i
c1cncc(CNc2nc(-c3cccnc3)nc3ccccc23)c1	i	i	i	i	i	/	/	/	/	/	/
O=S(=O)(NCC(c1ccc2c(c1)OCO2)N1CCN(c2ccccc2)CC1)c1ccccc1 (configuration not stated)	i	i	i	i	i	/	/	/	/	/	/
CCN1CCN(c2nc3c(c(=O)n(C)c(=O)n3C)n2CCSc2nccc(C)n2)CC1	i	i	i	i	-12*	-284%*	118%*	-46%*	72%*	78%*	i
COCCSc1nc2sc3c(c2c(=O)n1-c1ccccc1)CCN(C)C3	i	i	i	i	-7.5*	-108%*	i	-22%*	i	i	i
Cc1cccc2sc(N(CCN(C)C)C(=O)C3CCN(S(=O)(=O)c4cccs4)CC3)nc12	i	i	i	i	i	/	/	/	/	/	/
COc1cc(/C=C/C(=O)CC(=O)/C=C/c2ccc(O)c(OC)c2)ccc1O	i	75*	i	84*	i	+	i	380%*	i	i	524%*
Cc1ccnc(NC(=O)c2cccc(S(=O)(=O)N3CCN(c4ccc(F)cc4)CC3)c2)c1	i	i	i	i	i	/	/	/	/	/	/
Oc1c(C2=NCCNC(C(F)(F)F)=C2)ccc2ccccc12	i	i	i	i	-5*	-96%*	i	-22%*	47%*	i	i
O=C(NC1CCCC1)c1cc2cc(Br)ccc2o1	i	i	i	i	i	/	/	/	/	/	/
COCCCn1c(SCC(=O)Nc2sc3c(c2C#N)CCCC3)nnc1-c1ccncc1	i	i	i	i	i	/	/	/	/	/	/
Cc1cc(N2CCN(C)CC2)n2nc(-c3ccc(Cl)cc3)nc2n1	i	i	i	i	-6.9*	-310%*	96%*	-28%*	53%*	66%*	i
O=C(c1cccs1)N1CCCC(c2nc3c(nnn3Cc3ccccc3)c(=O)[nH]2)C1 (configuration not stated)	i	i	i	i	i	/	/	/	/	/	/
